# Results reported in ChEMBL document CHEMBL4831505, “Plant-Derived Cyclotides Modulate κ-Opioid Receptor Signaling” (J Nat Prod, 2021).
# Key:
# [1] = biological target: T1, Kappa-type opioid receptor (Mus musculus, UniProt P33534); assay: Agonist activity at mouse kappa opioid receptor […] assessed as beta-arrestin 2 recruitment using furimazine as a substrate preincubated for 5 mins followed by ligand addition measured for 35 mins by BRET assay; format: functional, HEK293, Cell membrane
# [2] = biological target: Kappa-type opioid receptor (Mus musculus) (UniProt P33534); assay: Positive allosteric modulator activity in mouse kappa opioid receptor stably expressed in HEK293 cell membrane assessed as inhibition of forskolin induced cAMP production by measuring dyn A1-13 Emax incubated with dyn A1-13 alone measured after 30 mins by HTRF assay relative to control; format: functional, cell membranes; settings: filed as positive allosteric modulator, dose 0.03 µM, time 60.0 min
# How it was run: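 Stably transfected mouse KOR HEK293 cells were pretreated with modulator (0.03–10 μM) for 30 min at 37 °C. Dyn A1-13 or U50,488 plus forskolin (10 μM final) with IBMX were then added for a further 30 min at 37 °C. HTRF cAMP read at 665/620 nm. Normalised to the highest orthosteric agonist concentration; unconstrained three-parameter fit, slope 1; n = 4 (7 at 10 μM).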
# [3] = biological target: T1, Kappa-type opioid receptor; assay: Positive allosteric modulator activity in mouse kappa opioid receptor stably expressed in HEK293 cell membrane assessed as binding affinity of dyn A1-13 to orthosteric binding site incubated with dyn A1-13 alone for 90 mins by radioligand competition binding assay; format: cell membranes
# [4] = biological target: T1, Kappa-type opioid receptor; assay: Positive allosteric modulator activity in mouse kappa opioid receptor stably expressed in HEK293 cell membrane assessed as inhibition of forskolin induced cAMP production by measuring dyn A1-13 EC50 incubated with dyn A1-13 alone measured after 30 mins by HTRF assay; format: functional, cell membranes
# How it was run: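 HEK293 stably expressing mouse KOR (2000 cells/well), pretreated 30 min at 37 °C with T20K (0.03–10 μM) or none, then dyn A1–13 with 10 μM forskolin and 0.5 mM IBMX for 30 min at 37 °C. cAMP by HTRF (665/620 nm) after 1 h at room temperature. Triplicates; normalized to top dyn A1–13 concentration; three-parameter fit, slope 1.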
compound,measurement,setting,value
CC[C@H](C)[C@H](NC(=O)[C@H](CCCNC(=N)N)NC(=O)[C@H](CCCNC(=N)N)NC(=O)[C@H](CC(C)C)NC(=O)[C@H](Cc1ccccc1)NC(=O)CNC(=O)CNC(=O)[C@@H](N)Cc1ccc(O)cc1)C(=O)N[C@@H](CCCNC(=N)N)C(=O)N1CCC[C@H]1C(=O)N[C@@H](CCCCN)C(=O)N[C@@H](CC(C)C)C(=O)N[C@@H](CCCCN)C(=O)O [ANALOG OF DYNORPHIN A],EC50,[1],159 nM
same,Emax,[2],100%
same,Ki,[3],0.3 nM
same,EC50,[4],6.7 nM
